Assay results: ChEMBL document CHEMBL4823261, “Grincamycins P-T: Rearranged Angucyclines from the Marine Sediment-Derived Streptomyces sp. CNZ-748 Inhibit Cell Lines of the Rare Cancer Pseudomyxoma Peritonei” (J Nat Prod, 2021)

How the values were obtained:
[1] = Cytotoxicity against human PMP457-2 cells assessed as inhibition of cell proliferation measured after 24 hrs by crystal violet staining assay; assay type: functional, cell-based; conditions: PMP457-2, 24 h
Method in brief: (§1)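 PMP-derived lines (ABX023-1, PMP457-2, PMP501-1) and mucinous colonic adenocarcinoma peritoneal metastasis line C09-1. Seeded at 30 000 cells/well in triplicate in Ham's F12 with 10% FBS, L-glutamine, insulin and sodium selenite. Grown 24 h at 37 °C, then treated for 24 h. Controls were DMSO vehicle, 5-fluorouracil and 10% EtOH dead-cell. Cells were stained with 0.2% crystal violet, solubilised in SDS/EtOH and read at OD595.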

[2] = Cytotoxicity against human ABX023-1 cells assessed as inhibition of cell proliferation measured after 24 hrs by crystal violet staining assay; assay type: functional, cell-based; conditions: ABX023-1, 24 h; method in brief: as §1
[3] = Cytotoxicity against human PMP501-1 cells assessed as inhibition of cell proliferation measured after 24 hrs by crystal violet staining assay; assay type: functional, cell-based; conditions: PMP501-1, 24 h; method in brief: as §1
[4] = Cytotoxicity against human C09-1 cells assessed as inhibition of cell proliferation measured after 24 hrs by crystal violet staining assay; assay type: functional, cell-based; conditions: C09-1, 24 h; method in brief: as §1
[5] = Stability of the compound in 0.1% TFA/MeOH solution measured after 12 hrs by LC/MS analysis; assay type: physicochemical
Method in brief: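 10 μg aliquots were incubated in 0.1% TFA in MeOH at 30 °C for 12 h, then dried under N2 and redissolved in MeOH. Analysed by UHPLC-DAD-ESI(±)MS on C18 with a water/MeCN gradient containing 0.1% formic acid. Compared against authentic standards run by the same method.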

| SMILES | IC50 [1] | IC50 [2] | IC50 [3] | IC50 [4] | Stabilty [5] |
| --- | --- | --- | --- | --- | --- |
| C[C@@H]1O[C@@H](O[C@H]2CC[C@H](O[C@H]3[C@H](O)C[C@H](c4ccc5c(c4O)C(=O)c4ccc(C[C@@](C)(O)CC(=O)O)c(O)c4C5=O)O[C@@H]3C)O[C@H]2C)C(N)=CC1=O | > 100 µM | 23 µM | 12 µM | 17 µM |  |
| CSC1=CC(=O)[C@H](C)O[C@H]1O[C@H]1CC[C@H](O[C@H]2[C@H](O)C[C@H](c3ccc4c(c3O)C(=O)c3ccc(C[C@](C)(CC(=O)O)O[C@H]5CC[C@H](O[C@H]6CC[C@H](O)[C@H](C)O6)[C@H](C)O5)c(O)c3C4=O)O[C@@H]2C)O[C@H]1C | 7.8 µM | 13 µM | 3.9 µM | 61 µM |  |
| C[C@@H]1O[C@@H](O[C@H]2[C@H](O)C[C@H](c3ccc4c(c3O)C(=O)c3ccc(C[C@@](C)(O)CC(=O)O)c(O)c3C4=O)O[C@@H]2C)CC[C@@H]1O[C@H]1CC[C@H](O)[C@H](C)O1 | 23 µM | 21 µM | > 100 µM | 32 µM |  |
| C[C@@H]1O[C@@H](O[C@H]2[C@H](O)C[C@H](c3ccc4c(c3O)C(=O)c3ccc(C[C@](C)(CC(=O)O)O[C@H]5CC[C@H](O[C@H]6CC[C@H](O)[C@H](C)O6)[C@H](C)O5)c(O)c3C4=O)O[C@@H]2C)CC[C@@H]1O[C@H]1CC[C@H](O)[C@H](C)O1 | 11 µM | 45 µM | 18 µM | 38 µM |  |
| C[C@@H]1O[C@@H](O[C@H]2[C@H](O)C[C@H](c3ccc4c(c3O)C(=O)c3c(O)cc(C[C@](C)(CC(=O)O)O[C@H]5CC[C@H](O[C@H]6CC[C@H](O)[C@H](C)O6)[C@H](C)O5)c(O)c3C4=O)O[C@@H]2C)CC[C@@H]1O[C@H]1CC[C@H](O)[C@H](C)O1 | 1.9 µM | 1.4 µM | 2.7 µM | 8.7 µM |  |
| C[C@H]1O[C@@H](c2ccc3c(c2O)C(=O)c2ccc(C[C@@](C)(O)CC(=O)O)c(O)c2C3=O)C[C@@H](O)[C@@H]1O | 6.7 µM | 49 µM | 11 µM | 42 µM | Stable |
| C[C@@H]1O[C@H]2O[C@@H]3[C@@H](C)O[C@@H](c4ccc5c(c4O)C(=O)c4ccc(C[C@@](C)(O)CC(=O)O)c(O)c4C5=O)C[C@H]3O[C@H]2C[C@@H]1O | > 100 µM | 14 µM | 23 µM | 19 µM | Stable |
| C[C@@H]1O[C@@H](O[C@H]2[C@H](O)C[C@H](c3ccc4c(c3O)C(=O)c3ccc(C[C@@](C)(O)CC(=O)O)c(O)c3C4=O)O[C@@H]2C)CC[C@@H]1O | 5.9 µM | 12 µM | 14 µM | 6.6 µM |  |
| C[C@@H]1O[C@@H](O[C@H]2[C@H](O)C[C@H](c3ccc4c(c3O)C(=O)c3c(O)cc(C[C@@](C)(O)CC(=O)O)c(O)c3C4=O)O[C@@H]2C)CC[C@@H]1O[C@H]1CC[C@H](O)[C@H](C)O1 | 5.5 µM | 4.7 µM | 2.5 µM | 10 µM |  |
| O=c1[nH]cc(F)c(=O)[nH]1 [FLUOROURACIL] | 2 µM | 3.4 µM | 3.6 µM | 4 µM |  |
